Experimental data taken from ChEMBL document CHEMBL1152781, “Design, synthesis, and structure-activity analysis of isoform-selective retinoic acid receptor beta ligands” (J Med Chem, 2009).
≈ marks a conversion by molar mass, not a printed value. Calls of active or inactive are those of the source. No cut-off for these calls is given here.

Key:
[1] = target: T1, Retinoic acid receptor alpha (Homo sapiens, UniProt P10276); experiment: Activity at RARalpha expressed in mouse NIH3T3 cells by R-SAT assay; assay type: cell-based; conditions: for pEC50: nih3t3
T1 sequence (P10276 whole entry): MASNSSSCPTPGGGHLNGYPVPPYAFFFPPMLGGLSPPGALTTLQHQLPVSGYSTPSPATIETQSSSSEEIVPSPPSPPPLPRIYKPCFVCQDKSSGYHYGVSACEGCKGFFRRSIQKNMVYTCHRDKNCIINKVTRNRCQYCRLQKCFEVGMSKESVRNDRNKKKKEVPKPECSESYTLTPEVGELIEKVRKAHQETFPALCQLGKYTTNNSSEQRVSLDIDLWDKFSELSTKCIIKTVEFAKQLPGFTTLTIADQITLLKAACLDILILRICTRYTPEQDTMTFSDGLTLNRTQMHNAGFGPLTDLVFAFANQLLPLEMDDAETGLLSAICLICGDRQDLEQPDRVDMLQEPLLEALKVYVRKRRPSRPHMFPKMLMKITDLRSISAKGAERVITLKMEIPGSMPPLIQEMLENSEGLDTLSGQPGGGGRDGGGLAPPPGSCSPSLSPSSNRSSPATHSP

[2] = target: T2, Retinoic acid receptor beta (Homo sapiens) (UniProt P10826); experiment: Agonist activity at RARbeta2 expressed in mouse NIH3T3 cells by R-SAT assay relative to Am-580; assay type: functional, cell-based
T2 sequence (whole entry): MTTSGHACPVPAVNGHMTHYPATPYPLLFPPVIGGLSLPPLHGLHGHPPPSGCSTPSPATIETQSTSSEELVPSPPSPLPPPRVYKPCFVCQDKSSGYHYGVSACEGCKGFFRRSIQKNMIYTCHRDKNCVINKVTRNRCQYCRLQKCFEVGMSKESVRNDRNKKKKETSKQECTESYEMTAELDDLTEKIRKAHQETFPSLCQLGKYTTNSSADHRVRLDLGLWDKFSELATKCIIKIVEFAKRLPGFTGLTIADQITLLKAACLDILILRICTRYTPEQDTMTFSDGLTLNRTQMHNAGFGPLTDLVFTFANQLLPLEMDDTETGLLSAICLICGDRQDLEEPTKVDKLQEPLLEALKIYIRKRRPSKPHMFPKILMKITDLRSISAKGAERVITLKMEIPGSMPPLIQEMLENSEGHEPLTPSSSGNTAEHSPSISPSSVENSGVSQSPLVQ
Summary of the method: (§1)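 High-throughput cell-proliferation functional assay (R-SAT). Efficacy is expressed relative to reference agonist AM-580, which is set to 100%. pEC50 and efficacy are means of at least three experiments ± SD. […] Where marked, efficacy is the maximum at concentrations <10 µM.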

[3] = target: T2, Retinoic acid receptor beta (Homo sapiens); experiment: Activity at RARbeta1 expressed in mouse NIH3T3 cells at <10 uM by R-SAT assay relative to Am-580; assay type: cell-based; summary of the method: as §1
[4] = target: T3, Retinoic acid receptor gamma (Homo sapiens) (UniProt P13631); experiment: Activity at RARgamma expressed in mouse NIH3T3 cells at <10 uM by R-SAT assay relative to Am-580; assay type: cell-based; summary of the method: as §1
T3 sequence (whole entry): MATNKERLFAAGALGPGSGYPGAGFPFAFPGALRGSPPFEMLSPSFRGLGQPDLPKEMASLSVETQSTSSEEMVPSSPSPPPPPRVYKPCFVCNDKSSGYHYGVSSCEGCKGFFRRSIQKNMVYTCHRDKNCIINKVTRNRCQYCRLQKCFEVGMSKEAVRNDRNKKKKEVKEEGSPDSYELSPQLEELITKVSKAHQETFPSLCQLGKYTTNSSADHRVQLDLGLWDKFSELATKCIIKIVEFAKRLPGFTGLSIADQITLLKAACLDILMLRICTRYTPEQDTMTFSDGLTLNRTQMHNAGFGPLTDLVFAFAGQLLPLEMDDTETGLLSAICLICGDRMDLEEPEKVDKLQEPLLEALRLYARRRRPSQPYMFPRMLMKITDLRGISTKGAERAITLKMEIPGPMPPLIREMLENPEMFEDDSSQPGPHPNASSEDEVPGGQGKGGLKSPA

[5] = target: T4, Retinoic acid receptor beta (Homo sapiens, UniProt P10826); experiment: Agonist activity at RARbeta2 expressed in mouse NIH3T3 cells by R-SAT assay; assay type: functional, cell-based; conditions: for pEC50: nih3t3
T4 sequence (P10826 whole entry): T2 sequence (whole entry)

[6] = target: T5, Retinoic acid receptor gamma (Homo sapiens, UniProt P13631); experiment: Activity at RARgamma expressed in mouse NIH3T3 cells by R-SAT assay; assay type: cell-based; conditions: for pEC50: nih3t3
T5 sequence (P13631 whole entry): T3 sequence (whole entry)

[7] = target: T3, Retinoic acid receptor gamma (Homo sapiens); experiment: Activity at RARgamma expressed in mouse NIH3T3 cells by R-SAT assay relative to Am-580; assay type: cell-based; summary of the method: as §1
[8] = target: T2, Retinoic acid receptor beta (Homo sapiens); experiment: Activity at RARbeta1 expressed in mouse NIH3T3 cells by R-SAT assay relative to Am-580; assay type: cell-based; summary of the method: as §1
[9] = Metabolic stability in human liver microsomes assessed as intrinsic clearance; assay type: ADME, Microsome
Summary of the method: (§2)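 Liver microsomes, rat or human, as stated per line. Read-out is intrinsic clearance in µL/(min·mg) protein. Hepatic extraction was calculated without correcting for the unbound fraction of drug in plasma.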

[10] = Aqueous solubility in phosphate buffer at pH 7.4; assay type: physicochemical
[11] = target: T6, Retinoic acid receptor alpha (Homo sapiens) (UniProt P10276); experiment: Activity at RARalpha expressed in mouse NIH3T3 cells at <10 uM by R-SAT assay relative to Am-580; assay type: cell-based; summary of the method: as §1
T6 sequence (whole entry): T1 sequence (P10276 whole entry)

[12] = Lipophilicity, Log P of the compound; assay type: physicochemical; conditions: octanol/water
Summary of the method: (§3)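 Lipophilicity descriptors, cLogD at pH 7.4 and cLogP, are mostly calculated. Values in parentheses are experimentally determined.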

NTERA2 = experiment: Induction of neurite outgrowth in human NTERA2 cells; assay type: functional, cell-based
[13] = Metabolic stability in rat liver microsomes assessed as intrinsic clearance; assay type: ADME, Microsome; summary of the method: as §2
NIH3T3 [14] = experiment: Selectivity for RARbeta2 expressed in mouse NIH3T3 cells over RARbeta1 expressed in mouse NIH3T3 cells; assay type: cell-based
[15] = Distribution coefficient, log D of the compound; assay type: physicochemical; conditions: octanol/water; summary of the method: as §3
NIH3T3 [16] = experiment: Selectivity for RARbeta2 expressed in mouse NIH3T3 cells over RARgamma expressed in mouse NIH3T3 cells; assay type: cell-based
MCF7 [17] = experiment: Inhibition of human MCF7 cell proliferation assessed as inhibition of DNA synthesis by [3H]thymidine incorporation assay; assay type: functional, cell-based
[18] = target: T2, Retinoic acid receptor beta (Homo sapiens); experiment: Activation of RARbeta2 expressed in HEK293 cells after 48 hrs by RARE-luciferase reporter gene assay; assay type: cell-based
NIH3T3 [19] = experiment: Selectivity for RARbeta2 expressed in mouse NIH3T3 cells over RARalpha expressed in mouse NIH3T3 cells; assay type: cell-based
[20] = target: T4, Retinoic acid receptor beta; experiment: Activity at RARbeta1 expressed in mouse NIH3T3 cells by R-SAT assay; assay type: cell-based
MCF7 [21] = experiment: Inhibition of human MCF7 cell proliferation; assay type: functional, cell-based
[22] = Clearance in rat; assay type: ADME, organism-based; conditions: in vivo

SMILES: CC(C)CCCCOc1ccc(-c2ccc(C(=O)O)cc2)cc1
- pEC50 [1]: > 5
- Efficacy [2]: 75%
- Efficacy [3]: 28%
- Efficacy [4]: 31%

SMILES: CCCCCCCCc1ccc(-c2ccc(C(=O)O)cc2F)cc1
- EC50 [5]: 100 nM
- Efficacy [2]: 85%

SMILES: CCCCCCCCc1ccc(-c2ccc(C(=O)O)cc2C)cc1
- EC50 [5]: 100 nM
- Efficacy [2]: 37%

SMILES: CCCCCCCOc1ccc(-c2ccc(C(=O)O)cc2)cc1
- pEC50 [6]: > 5
- pEC50 [1]: > 5
- EC50 [5]: 63.1 nM
- Efficacy [2]: 62%
- Activity [7]: inactive
- Activity [8]: inactive

SMILES: CC1(C)CCC(C)(C)c2cc(C(=O)Nc3ccc(C(=O)O)cc3)ccc21
- Efficacy [7]: 99%

SMILES: CCCOCCOc1nc(-c2ccc(C(=O)O)cc2)sc1C
- EC50 [5]: 126 nM
- Efficacy [2]: 100%

SMILES: CCCCCCCOc1nc(-c2ccc(C(=O)O)cc2)sc1C
- pEC50 [5]: > 5
- Activity [2]: inactive

SMILES: CCCCOCCOc1ccc(-c2ccc(C(=O)O)c(F)c2)cc1
- microsomal CLint [9]: 8 µL/min/mg
- solubility [10]: 20 µg/mL (≈ 60.2 µM)
- EC50 [1]: 1580 nM
- EC50 [5]: 20 nM
- Efficacy [2]: 108%
- Efficacy [3]: 36%
- Efficacy [4]: 37%

SMILES: CCCCCCCc1cnc(-c2ccc(C(=O)O)cc2)nc1
- EC50 [5]: 1000 nM
- Efficacy [2]: 93%

SMILES: CCCCCCNC(=O)COc1nc(-c2ccc(C(=O)O)cc2)sc1C
- EC50 [6]: 631 nM
- EC50 [5]: 39.8 nM
- Efficacy [2]: 85%
- Efficacy [11]: 35%
- Efficacy [3]: 42%
- Efficacy [7]: 63%

SMILES: CCCCCCCCc1ccc(-c2ccc(C(=O)O)cc2)cc1
- logP [12]: 7.9
- microsomal CLint [9]: 5 µL/min/mg
- Activity (NTERA2): Active
- microsomal CLint [13]: 5 µL/min/mg
- fold change (FC) (NIH3T3 [14]): 100
- logD [15]: 4.5
- solubility [10]: < 1 µg/mL
- EC50 [1]: 2510 nM
- fold change (FC) (NIH3T3 [16]): 100
- Activity (MCF7 [17]): Active
- Activity [18]: Active
- fold change (FC) (NIH3T3 [19]): 100
- Efficacy [4]: 31%
- EC50 [20]: 2000 nM
- Activity (MCF7 [21]): Dose-dependent effect
- Efficacy [8]: 29%

SMILES: CCCCCCCCc1ccc(-c2ccc(C(=O)O)s2)cc1
- pEC50 [5]: > 5
- Activity [2]: inactive

SMILES: CCCCOCCOc1nc(-c2ccc(C(=O)O)cc2)sc1C
- EC50 [5]: 79.4 nM
- Efficacy [2]: 99%
- Efficacy [4]: 54%
- EC50 [20]: 1260 nM
- Efficacy [8]: 45%

SMILES: CCCCCCNC(=O)COc1ccc(-c2ccc(C(=O)O)cc2)cc1
- pEC50 [5]: > 5
- Activity [2]: inactive

SMILES: CCCCCCOc1ccc(-c2ccc(C(=O)O)cc2)cc1
- EC50 [5]: 31.6 nM
- Efficacy [2]: 72%
- Activity [8]: inactive

SMILES: CCCCCCCc1ccc(-c2ccc(C(=O)O)c(F)c2)cc1
- EC50 [5]: 126 nM
- Efficacy [2]: 50%

SMILES: CCCCCCCCOc1ccc(-c2ccc(C(=O)O)cc2)cc1
- EC50 [5]: 100 nM
- Efficacy [2]: 70%
- EC50 [20]: 1000 nM
- Efficacy [8]: 49%

SMILES: CCCCCCCCc1ccc(-c2ccc(C(=O)O)c(F)c2)cc1
- EC50 [6]: 158 nM
- EC50 [1]: 2000 nM
- EC50 [5]: 39.8 nM
- Efficacy [2]: 114%
- Efficacy [7]: 84%
- EC50 [20]: 398 nM
- Efficacy [8]: 54%

SMILES: CCOCCOc1nc(-c2ccc(C(=O)O)cc2)sc1C
- EC50 [5]: 63.1 nM
- Efficacy [2]: 78%

SMILES: CCCCCCCc1ccc(-c2ccc(C(=O)O)s2)cc1
- pEC50 [5]: > 5
- Activity [2]: inactive

SMILES: CCCCOCCOc1ccc(-c2ccc(C(=O)O)cc2)cc1
- pEC50 [6]: > 5
- pEC50 [1]: > 5
- EC50 [5]: 63.1 nM
- Efficacy [2]: 78%
- Activity [7]: inactive
- Activity [8]: inactive

SMILES: CCCCCCCc1ccc(-c2ccc(C(=O)O)cc2)cc1
- Efficacy [8]: 230%

SMILES: CCCCOCCOc1nc(-c2ccc(C(=O)O)c(F)c2)sc1C
- EC50 [6]: 501 nM
- microsomal CLint [9]: 36 µL/min/mg
- microsomal CLint [13]: 10 µL/min/mg
- EC50 [1]: 631 nM
- Efficacy [2]: 106%
- Efficacy [7]: 48%
- EC50 [20]: 398 nM
- clearance [22]: 41 mL/min/kg
- Efficacy [8]: 52%

SMILES: CCCCCCCCc1ccc(-c2ccc(C(=O)O)c(C)c2)cc1
- EC50 [5]: 631 nM
- Efficacy [2]: 84%

SMILES: CCCCCCCc1ccc(-c2ccc(C(=O)O)cc2C)cc1
- pEC50 [5]: > 5
- Activity [2]: inactive

SMILES: CCCCOCCOc1cc(C)c(-c2ccc(C(=O)O)cc2)cc1C
- EC50 [5]: 251 nM
- Efficacy [2]: 41%
